PAFAH1B2 inh: PAFAH1B2 (human) inhibition; inhibition, % at 3.39 µM; AID 492953; 1.2% of 340,000 active; P68402; recombinant PAFAH1B2, FP-rhodamine activity probe, fluorescence polarization;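 active = inhibition above the mean of all tested compounds plus 3 SD, cut at about 24% in these data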
Target sequence (P68402 whole entry, looked up): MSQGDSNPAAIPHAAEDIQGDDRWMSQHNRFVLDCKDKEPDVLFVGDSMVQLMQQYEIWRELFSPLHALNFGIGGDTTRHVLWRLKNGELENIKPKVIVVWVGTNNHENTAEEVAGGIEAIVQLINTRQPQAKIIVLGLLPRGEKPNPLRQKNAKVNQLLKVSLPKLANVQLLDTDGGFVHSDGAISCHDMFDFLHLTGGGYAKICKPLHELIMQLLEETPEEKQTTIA
Apaf1 inhib: blocks human Apaf-1 apoptosome activity; O14727; reconstituted apoptosome caspase-3 activity, DEVD-Rh110 fluorescence; inhibition, % at 20 µM; 0.71% of 330,000 active; AID 489030; active = inhibition of at least 40% at 20 µM
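Assay system: Apoptosome proteins | Medium: pH 7.5 Hepes buffer with CHAPS, BSA, DTT | Also added: Cytochrome c and DEVD-Rh110 substrate | Times: 30 min plus 50 min, RT | Detection: Rhodamine 110 fluorescence at Ex 480/Em 540 nm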
PAFAH1B3 FP inh: blocks human PAF acetylhydrolase 1B catalytic subunit 3 | inhibition, % at 3.39 µM | Q15102 | 0.28% of 340,000 active | recombinant PAFAH1B3, FP-rhodamine probe, fluorescence polarization;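 active = inhibition above the screen-wide average of all tested compounds plus 3 SD, cut at about 25% in these data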
Target sequence (Q15102 whole entry, looked up): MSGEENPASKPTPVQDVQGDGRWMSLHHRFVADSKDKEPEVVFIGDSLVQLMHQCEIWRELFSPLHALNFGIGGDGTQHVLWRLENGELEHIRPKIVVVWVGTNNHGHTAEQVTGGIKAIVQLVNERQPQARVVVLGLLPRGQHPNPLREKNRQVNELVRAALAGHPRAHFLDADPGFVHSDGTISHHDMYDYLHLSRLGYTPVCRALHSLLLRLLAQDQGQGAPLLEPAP
PAFAH2 inh: PAFAH2 (human) inhibition; Q99487; recombinant PAFAH2, FP-rhodamine activity probe, fluorescence polarization; inhibition, % at 3.39 µM; 0.99% of 340,000 active; AID 492956;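 active = inhibition above the mean over all tested compounds plus 3 SD, cut at about 30% in these data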;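 also: inhibitors block probe labeling of enzyme so polarization drops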
TDP2 absorb: TDP2 (human) inhibition, absorbance primary screen | O95551 | recombinant TDP2, T5PNP hydrolysis, p-nitrophenol absorbance 415 nm | inhibition, % at 12.8 µM | 0.34% of 370,000 active | AID 720702;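 active = inhibition above the mean of all tested compounds plus 3 SD, set per campaign, cut at about 25% in these data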
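Assay system: Recombinant human TDP2 | Quantity: 120 nM TDP2 per well | Incubation: 2 h at 37 °C | Signal: Epi absorbance | Evaluation: Percent inhibition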
PAFAH2 confirm: PAFAH2 (human) inhibition, confirmed. 65% of 2,300 active. recombinant PAFAH2, FP-rhodamine activity probe, fluorescence polarization. AID 493030. inhibition, % at 3.39 µM. shares compounds with PAFAH2 inh;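 active = mean inhibition over three repeats above a set limit taken from the earlier primary screen, cut at about 30% in these data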;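 also: inhibitor blocks binding of rhodamine activity probe so polarization falls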
PAFAH1B3 confirm: confirmation of human PAFAH1B3 inhibitors; shares compounds with PAFAH1B3 FP inh; recombinant PAFAH1B3, FP-Rh activity-based probe, fluorescence polarization; inhibition, % at 3.39 µM; 30% of 390 active;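 active = average inhibition over triplicate runs above the hit cutoff set in the earlier primary screen, cut at about 25% in these data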
TDP2 confirm: human TDP2 inhibition, confirmation; shares compounds with TDP2 absorb; recombinant human TDP2, absorbance read-out; inhibition, % at 12.8 µM; 22% of 1,100 active; AID 743263; in the data active = inhibition above about 25%
Of the large screens only hits and unclear results are named; the others gave an inactive call (follow-up assays come after a bar, where shown); ! = repeats disagree. Rows were chosen to be rich in hits. Some 2.3% of all compounds tested hit in one or more screens of this group.

COc1ccc2cc(C(=O)N/N=C/c3sc4ccccc4c3O)ccc2c1	PAFAH1B3 FP inh 30 | PAFAH1B3 confirm inactive
c1ccc(Nc2ccnc(Nc3ccccc3)n2)cc1	none
Cc1cc2cc3c(cc2n2c(SCC(=O)Nc4nc(-c5ccccc5)cs4)nnc12)OCO3	none (no result: PAFAH1B2 inh, Apaf1 inhib, PAFAH1B3 FP inh, PAFAH2 inh)
O=C(O)c1cccc(NC2=C(Cl)C(=O)c3ccccc3C2=O)c1	PAFAH1B3 FP inh 27 (no result: Apaf1 inhib) | PAFAH1B3 confirm inactive
O=c1cc[nH]c2c1ccc1c(=O)cc[nH]c12	PAFAH1B3 FP inh 31 | PAFAH1B3 confirm 80
Cn1c(COc2ccccc2O)[n+](C)c2ccccc21	none
COc1ccc2c3c(cccc13)N(C)N=C2C	Apaf1 inhib 72.8, PAFAH1B3 FP inh 26.5 | PAFAH1B3 confirm inactive
CCCC(=O)N1CCC[C@]2(CC[C@@H](CCC(C)=O)O2)C1	none (no result: PAFAH1B2 inh, Apaf1 inhib, PAFAH1B3 FP inh, PAFAH2 inh)
ON=C1c2ccccc2-c2ccccc21	PAFAH1B3 FP inh 35 | PAFAH1B3 confirm 28
COC(=O)[C@H]1C[C@@]2(C#N)c3ccccc3N(C(=O)OC(C)(C)C)[C@H]2N1C(=O)OC(C)(C)C	none (no result: PAFAH1B2 inh, Apaf1 inhib, PAFAH1B3 FP inh, PAFAH2 inh)
O=C1C2C3C=CC(CC3)C2C(=O)N1c1ccc(F)cc1 (stereo unspecified)	none
CC1=NN(c2nc(-c3ccc(C)cc3)cs2)C(=O)C1N=Nc1cccc(O)c1 (stereo unspecified)	PAFAH1B3 FP inh 26 | PAFAH1B3 confirm inactive
O=[N+]([O-])c1ccc(N/N=C/c2ccccc2O)cc1	PAFAH1B3 FP inh 26.1 | PAFAH1B3 confirm inactive
Nc1c(C(=O)OCC(=O)Nc2ccccc2Br)[nH]c(=O)[nH]c1=O	none
N[C@H](C(=O)Nc1ccc(Cl)cc1C(=O)c1ccc[nH]1)c1ccccc1	none (no result: PAFAH1B2 inh, Apaf1 inhib, PAFAH1B3 FP inh, PAFAH2 inh)
NC(=O)c1ccc(NC(=O)COC(=O)c2ccc3c(c2)OCCO3)cc1	none
COc1ccc(N2CS(=O)CC2=O)cc1 (stereo unspecified)	PAFAH1B3 FP inh 42.9 | PAFAH1B3 confirm inactive
C=CCN(Cc1ccc2c(c1)OCO2)C(C#CCCCC)C(C)C (stereo unspecified)	none (no result: PAFAH1B2 inh, Apaf1 inhib, PAFAH1B3 FP inh, PAFAH2 inh)
NNC(=O)/C(=N/Nc1ccccc1)S(=O)(=O)c1ccc(Cl)cc1	PAFAH1B3 FP inh 40.2 | PAFAH1B3 confirm 37.5
CN1OC[C@@H]2CN(C(=O)c3ccc([N+](=O)[O-])cc3)[C@H](c3ccccc3Br)C[C@@H]21	none (no result: PAFAH1B2 inh, Apaf1 inhib, PAFAH1B3 FP inh, PAFAH2 inh)
O=C(OCc1cn(Cc2ccc(F)c(F)c2)nn1)N1CCCC1	none (no result: PAFAH1B2 inh, Apaf1 inhib, PAFAH1B3 FP inh, PAFAH2 inh)
C=CC(=O)Nc1ccc(Br)cc1	PAFAH1B3 FP inh 63.4 | PAFAH1B3 confirm 56.6
COc1ccc2c(c1)CC=C1C2CCC2(C)C(=O)C(=NO)CC12 (stereo unspecified)	PAFAH1B3 FP inh 33 (no result: Apaf1 inhib) | PAFAH1B3 confirm 29
O=c1cc(CCl)nc2sc3ccccc3n12	PAFAH1B3 FP inh 59.6 | PAFAH1B3 confirm 72.7
CN(C)CCCCCCCCCCC(=O)/C=N/O	PAFAH1B3 FP inh 26.8 | PAFAH1B3 confirm inactive
CNCCCC12CCC(c3ccccc31)c1ccccc12	PAFAH1B3 FP inh 50.2! | PAFAH1B3 confirm inactive
Cc1cc2c(N=O)c(NO)ccc2[nH]1	PAFAH1B3 FP inh 44 (no result: TDP2 absorb) | PAFAH1B3 confirm 35
O=C(Nc1c(-c2ccccc2)nc2ncccn12)C1CC1	none (no result: PAFAH1B2 inh, Apaf1 inhib, PAFAH1B3 FP inh, PAFAH2 inh)
N#CCC[C@H]1CC[C@]2(CCCN(Cc3ccc(Br)cc3)C2)O1	none (no result: PAFAH1B2 inh, Apaf1 inhib, PAFAH1B3 FP inh, PAFAH2 inh)
COc1ccc(/C=C/C(=O)OCc2cc(=O)n3c(n2)sc2ccccc23)cc1	none
On1nnc2c3ccccc3c3ccccc3c21	PAFAH1B3 FP inh 38.1 | PAFAH1B3 confirm 41.5
O=C1NC(=S)S/C1=C\C=C\c1ccc([N+](=O)[O-])o1	PAFAH2 inh 42.8, TDP2 absorb 30.2 (no result: Apaf1 inhib) | PAFAH2 confirm inactive | TDP2 confirm inactive
O=C(COC(=O)c1ccc([N+](=O)[O-])s1)NC(c1ccccc1)c1ccccc1	PAFAH1B3 FP inh 42 | PAFAH1B3 confirm inactive
CCN(CC)CCc1nc(-c2ccccc2)no1	PAFAH1B3 FP inh 29.2 | PAFAH1B3 confirm 34.2
